Compound activity (PubChem BioAssay)
DYRK1A inh – inhibitors of rat Dyrk1A kinase. ADP-Glo luminescence, NFATc1 peptide. inhibition, % at 12.5 µM. 310,000 compounds, 0.43% hits; in the data active means inhibition above about 50%;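 further: plate controls were vehicle with enzyme for no effect and no enzyme for full effect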
Rin1-Abl PPI inh – blocks binding of human Rin1 to Abl | P00519+Q13671 | inhibition, % at 7.35 µM | 360,000 compounds, 0.4% hits | AID 588664 | TR-FRET Rin1/Abl binding, biochemical; in the data active means inhibition above about 5%, passing the limit was not always enough
Arr AP2 block – inhibitors of human beta-arrestin and AP2 interaction. FITC-arrestin peptide / GST-AP2 beads, flow cytometry; AP2 beta2 appendage carries R879A mutation. inhibition, % at 10 µM. 340,000 compounds, 0.31% hits. AID 504490;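 active means inhibition above a set limit, near 3 SD of compounds lacking own fluorescence, cut at about 54% in these data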;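 further: plate controls were DMSO wells for no effect and 5 µM unlabelled arrestin peptide for full effect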
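Material – GST-tagged AP2 beta2-adaptin appendage (R879A) on 4 µm glutathione beads · Probe or stimulus – fluorescein-tagged arrestin peptide at 50 nM final · Timing – 12 min plus 1 h, RT · Detection – bead flow cytometry, FITC channel · Read-out basis – inhibition as reduced fluorescein signal on beads, percent · Medium – PBS plus Tween 20 (0.05%) and BSA (0.1%)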
GSK3B inh – inhibitors of human GSK3beta kinase | activity score (negative = inhibition), % at 10 µM | GST-GSK3beta kinase, ADP-Glo luminescence, 60 min; hits give low values | AID 2097 | 300,000 compounds, 0.038% hits | P49841;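 active means more than half of replicate wells score below -50%, meaning over 50% inhibition versus plate controls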;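 further: 0% = median DMSO wells and -100% = median GW8510 positive control wells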
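Test system: GST-fused GSK3beta enzyme, cell-free | Quantity: 1.6 ng GST-GSK3beta enzyme per well | Reagent: 25 µM ATP with peptide substrate | Schedule: 60 min enzyme reaction, room temperature | Signal: Luminescent ADP-Glo measurement of ADP formed | Read-out basis: Score relative to plate controls | Control set: DMSO and 20 µM GW8510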
GSK3A inh – inhibitors of human GSK-3 alpha kinase; ADP-Glo luminescence, 60 min; inhibition, % at 10 µM; 320,000 compounds, 0.1% hits;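 active means more than half of replicates show inhibition above 20%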;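 further: GST-tagged GSK-3 alpha with peptide substrate and 25 µM ATP; 0% = DMSO neutral wells and 100% = GW8510 positive control wells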
STK33 inh – human STK33 kinase inhibition. purified STK33, MBP phosphorylation, ADP-Glo luminescence. 320,000 compounds, 0.073% hits. inhibition, % at 10 µM. Q9BYT3;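 active means inhibition at or above 25%, using the most active replicate where run in duplicate; inactive means inhibition below 25%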
Target sequence (Q9BYT3 whole entry, looked up): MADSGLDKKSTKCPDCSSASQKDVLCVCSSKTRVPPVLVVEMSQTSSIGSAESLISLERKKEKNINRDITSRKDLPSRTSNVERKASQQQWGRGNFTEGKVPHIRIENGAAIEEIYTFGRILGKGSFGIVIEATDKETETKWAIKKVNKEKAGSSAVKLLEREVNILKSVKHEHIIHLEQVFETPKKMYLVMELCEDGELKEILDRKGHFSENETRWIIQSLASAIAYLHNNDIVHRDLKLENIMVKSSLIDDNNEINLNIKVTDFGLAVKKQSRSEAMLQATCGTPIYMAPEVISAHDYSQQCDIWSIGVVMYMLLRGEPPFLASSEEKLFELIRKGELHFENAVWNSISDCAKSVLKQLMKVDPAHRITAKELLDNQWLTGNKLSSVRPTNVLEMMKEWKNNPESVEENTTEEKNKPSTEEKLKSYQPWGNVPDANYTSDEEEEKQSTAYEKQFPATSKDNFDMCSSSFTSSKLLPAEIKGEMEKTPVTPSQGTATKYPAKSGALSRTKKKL
Rin1-Abl confirm – confirmation of inhibitors of human Rin1-Abl interaction; shares compounds with Rin1-Abl PPI inh; 1,300 compounds, 49% hits; inhibition, % at 7.35 µM; TR-FRET Rin1-Abl binding, purified proteins
GFP quench – counter-screen for Rin1-Abl inhibitors: GFP fluorescence quenchers; 1,300 compounds, 8.5% hits; inhibition, % at 6.75 µM; shares compounds with Rin1-Abl PPI inh; AID 602125; inhibitors/quenchers counterscreen;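 further: ABL1-eGFP fusion protein alone without its partner RIN1-SBP; 0% = protein with vehicle and 100% = wells lacking protein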
* = called active by the depositor; nt = no result given. Hits are enriched below; roughly 0.99% of the tested compounds scored in any of these assays. Unless noted, no stated cut-off is given here; in the data, active means inhibition above about 6.5%; inactive means the rest.

SMILES	DYRK1A inh	Rin1-Abl PPI inh	Arr AP2 block	GSK3B inh	GSK3A inh	STK33 inh	Rin1-Abl confirm	GFP quench
CS(=O)(=O)c1ccc(C2=C(CNC(=O)c3nccs3)[C@H]3CC[C@@H](C2)N3Cc2ccccc2)cc1	nt	0.1	nt	nt	nt	nt	nt	nt
CC/C(CC(c1ccccc1)c1c(O)c2ccccc2oc1=O)=N\NC(N)=S (stereo not given)	5.3	5.9*	7.1	-0.6	-3.0	-0.7	5.2	0.3
Cc1ccccc1C(=O)N1Cc2ccccc2-n2nncc2C1	nt	0.7	nt	nt	nt	nt	nt	nt
COc1ccc(CNC(=O)CCC(=O)N2C[C@H]3C[C@H](C2)c2cccc(=O)n2C3)cc1	8.3	-1.7	-1.2	0.6	-1.8	-0.3	nt	nt
COC(C)(C)CCCC(C)C/C=C/C(C)=C/C(=O)OC(C)C (stereo not given)	nt	-0.2	-9.9	nt	-3.7	0.1	nt	nt
COc1ccc(Cn2c(N)c(C(=O)NCc3ccco3)c3nc4ccccc4nc32)cc1OC	12.9	15.3*	15.7	nt	0.0	-0.9	-3.9	-0.2
CN(C)P(=O)(N(C)C)N1CC1	6.4	4.1	-11.6	nt	nt	nt	nt	nt
Nc1c(C(=O)NC2CCCC2)c2nc3ccccc3nc2n1CC1CCCO1 (stereo not given)	12.9	19.2*	1.0	-2.6	3.7	-1.3	1.3	0.6
Nc1c(C(=O)NCC2CCCO2)c2nc3ccccc3nc2n1Cc1ccco1 (stereo not given)	-3.5	-1.9	11.0	-0.6	12.6	5.2	nt	nt
C=Cc1cc(OC)c2c(c1)c(=O)oc1c2cc(OC)c2c(O)ccc(C3OC(C)C(O)C(C)(O)C3O)c21 (stereo not given)	4.5	21.5*	10.0	nt	nt	nt	-5.0	1.0
COCCCNC(=O)c1c(N)n(Cc2ccco2)c2nc3ccccc3nc12	nt	-1.5	1.4	-4.0	5.7	3.6	nt	nt
COc1ccc(C(CC(C)=O)c2c(O)c3ccccc3oc2=O)cc1OC (stereo not given)	nt	1.8	nt	nt	nt	nt	nt	nt
